Here are results for 22 compounds from ChEMBL document CHEMBL3351496, “Inhibition of the ANT(2")-Ia resistance enzyme and rescue of aminoglycoside antibiotic activity by synthetic α-hydroxytropolones” (Bioorg Med Chem Lett, 2014).

What is called IC50 is the midpoint of a concentration-inhibition curve. Higher therefore signals lower potency. Usually inhibition stands for the percentage by which the read-out fell short of the control. Read a low inhibition as a weak effect. Usually Ki stands for a dissociation constant, usually derived from enzyme kinetics or from competition with a known ligand. Read a low Ki as tighter binding. As a reminder, the MIC is the lowest concentration found to suppress growth.

Calls of active or inactive are those of the source. The rule behind the calls is not given here.

Test [1] can be described thus: Inhibition of Escherichia coli BL21 (lambda DE3) 2''-O-adenylyltransferase 1a by EnzChek pyrophosphate assay. The method in brief: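 ANT(2″)-Ia overexpressed in E. coli BL21 (λDE3) and purified. Adenylation of kanamycin B followed by detecting the pyrophosphate by-product in 96-well format. ATP at 25 μM. Duplicate serial dilutions of inhibitor; IC50 taken from the dose curves.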

Test [2] relates to Escherichia coli. The test can be described thus: Inhibition of Escherichia coli W677/JR76.2 2''-O-adenylyltransferase 1a using [14C]ATP at 550 uM by liquid scintillation counting analysis.
Test [3] concerns Escherichia coli. In words: Inhibition of Escherichia coli W677/JR76.2 2''-O-adenylyltransferase 1a using [14C]ATP at 55 uM by liquid scintillation counting analysis.
Test [4] concerns Escherichia coli. In words: Inhibition of Escherichia coli W677/JR76.2 2''-O-adenylyltransferase 1a using [14C]ATP at 5.5 uM by liquid scintillation counting analysis.
The nature of test [5]: Binding affinity to Escherichia coli BL21 (lambda DE3) 2''-O-adenylyltransferase 1a by ATP-competitive inhibition assay. The method in brief: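 Purified ANT(2″)-Ia expressed in E. coli BL21 (λDE3). Pyrophosphate from kanamycin B adenylation detected by coupled pyrophosphate assay. Ki derived from dose curves with carefully maintained ATP and kanamycin B concentrations. Run only on compounds with IC50 < 200 μM.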

Test [6] concerns Escherichia coli. The test can be described thus: Antibacterial activity against Escherichia coli BW25113 expressing 2''-O-adenylyltransferase 1a with aadB gene into pGDP4 vector by checkerboard analysis in presence of gentamycin. Type of test: functional. The method in brief:
(§1)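 Hyper-permeable E. coli BW25113 made gentamicin-resistant by cloning aadB (ANT(2″)-Ia) into pGDP4. Cells were exposed to serial dilutions of gentamicin crossed with serial dilutions of α-hydroxytropolone in checkerboard format. Growth was scored to give the gentamicin MIC at each inhibitor level and the FICI. Cell survival, as fraction of cells remaining, was scored at the inhibitor-alone concentrations.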

In test [7] the test system is Escherichia coli. The test can be described thus: Inhibition of Escherichia coli W677/JR76.2 2''-O-adenylyltransferase 1a using [14C]ATP at 730 uM by liquid scintillation counting analysis.
In test [8] the test system is Escherichia coli. The test can be described thus: Inhibition of Escherichia coli W677/JR76.2 2''-O-adenylyltransferase 1a using [14C]ATP at 73 uM by liquid scintillation counting analysis.
The subject of test [9] is Escherichia coli. The test can be described thus: Inhibition of Escherichia coli W677/JR76.2 2''-O-adenylyltransferase 1a using [14C]ATP at 7.3 uM by liquid scintillation counting analysis.
Test [10] concerns Escherichia coli. The test can be described thus: Antibacterial activity against Escherichia coli BW25113 expressing 2''-O-adenylyltransferase 1d with aadB gene into pGDP4 vector by checkerboard analysis in presence of gentamycin. In kind it is functional.
The test system of test [11] is Escherichia coli. In words: Antibacterial activity against Escherichia coli BW25113 expressing 2''-O-adenylyltransferase 1a with aadB gene into pGDP4 vector assessed as gentamycin MIC at 12 uM by checkerboard analysis. Type of test: functional. The method in brief:
as §1

The test system of test [12] is Escherichia coli. In words: Antibacterial activity against Escherichia coli BW25113 expressing 2''-O-adenylyltransferase 1a with aadB gene into pGDP4 vector assessed as cell death at 50 uM. Type of test: functional, organism-based. The method in brief:
as §1

Test [13] relates to Escherichia coli. In words: Antibacterial activity against Escherichia coli BW25113 expressing 2''-O-adenylyltransferase 1a with aadB gene into pGDP4 vector assessed as cell remain at 50 uM. Type of test: functional. The method in brief:
as §1

Test [14] has as its system Escherichia coli. The test can be described thus: Antibacterial activity against wild type Escherichia coli BW25113. Type of test: functional, organism-based. The method in brief:
(§2)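 Gentamicin alone was serially diluted to find its MIC (μg/mL). This was done against E. coli BW25113 carrying aadB in pGDP4 and against wild-type BW25113 without the plasmid.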

Test [15] has as its system Escherichia coli. The test can be described thus: Antibacterial activity against Escherichia coli BW25113 expressing 2''-O-adenylyltransferase with aadB gene into pGDP4 vector. In kind it is functional, organism-based. The method in brief:
as §2

Turning to `Cc1cc(O)c(=O)c(O)cc1C(=O)CC1CCCCC1`, the half-inhibitory concentration (IC50) in [1] was greater than 200 µM.

`COC(=O)c1c(CCl)cc(O)c(=O)c(O)c1C(=O)OC` returned an IC50 in test [1] greater than 200 µM.

`Cc1cc(O)c(=O)c(O)cc1C(=O)c1ccccc1` came in with a 50% inhibitory concentration (IC50) in [1] greater than 200 µM.

For `O=c1c(O)ccccc1O`, the figures for the inhibition in [2], in [3] and in test [4] were 100%, 78% and 8%, respectively.

In the case of `COc1cc(C)c(C(C)=O)cc(O)c1=O`, the IC50 in test [1] was greater than 200 µM.

In test [1], `Cc1cc(O)c(=O)c(O)cc1-c1ccc2ccccc2c1` yielded a concentration for half-maximal inhibition (IC50) greater than 200 µM.

In turn, `Cc1cc(O)c(=O)c(O)cc1-c1ccccc1` had an IC50 in test [1] of 117 µM. The inhibition constant (Ki) in test [5] amounted to 25 µM. The “fractional inhibitory concentration index (FICI)” value in test [6] came out at 2.

`Cc1cc(O)c(=O)c(O)cc1C(=O)C(C)C` had an IC50 in test [1] of 73 µM. This compound yielded a Ki in [5] of 19 µM. Also, the “fractional inhibitory concentration index (FICI)” value in test [6] is on record as 0.375.

`Cc1cc(O)c(=O)c(O)cc1-c1cccc2ccccc12`: the IC50 in [1] was greater than 200 µM.

`CCOC(=O)c1cc(O)c(=O)c(O)cc1C`: the IC50 in test [1] was greater than 200 µM.

In the case of `COCc1cc(O)c(=O)c(O)c(C(=O)OC)c1C(=O)OC`, the IC50 in test [1] was greater than 200 µM.

For the compound `CC(C)c1ccc(O)c(=O)c(O)c1` [BETA-THUJAPLICINOL], the values for the inhibition in test [7], in test [8] and in [9] were 100%, 76% and 31%, respectively. The same compound registered a half-inhibitory concentration (IC50) in [1] of 6.6 µM. This compound also displayed a Ki in [5] of 6.4 µM. Besides, the “fractional inhibitory concentration index (FICI)” value was found to be 0.375 in test [6] and 3 in test [10]. Besides, in test [11], the MIC turned out to be 8 µg/mL. Further, the result in test [12] was Active.

On to `Cc1cc(O)c(=O)c(O)cc1C(=O)C1CCCCC1`, for which the half-inhibitory concentration (IC50) in test [1] is greater than 200 µM.

`COC(=O)c1c(C)cc(O)c(=O)c(O)c1C(=O)OC` yielded an IC50 in test [1] greater than 200 µM.

Compound `CC(=O)c1cc(O)c(=O)c(O)cc1C` had an IC50 in test [1] of 50 µM. The compound also came in with an inhibitory constant (Ki) in test [5] of 29 µM. Also, in [6], the “fractional inhibitory concentration index (FICI)” value was 0.187. For the same compound, the MIC in test [11] came out at 32 µg/mL. In addition, in test [13], the Activity is listed as 80%.

`Cc1cc(O)c(=O)c(O)cc1-c1ccc(-c2ccccc2)cc1`: the IC50 in test [1] was greater than 200 µM.

For the compound GENTAMICIN, the minimal inhibitory concentration (MIC) in test [14] turned out to be 0.25 µg/mL; in [15], 64 µg/mL.

On to `COc1cc(C)c(-c2ccc([N+](=O)[O-])cc2)cc(O)c1=O`, for which the concentration for half-maximal inhibition (IC50) in test [1] is greater than 200 µM.

In turn, `Cc1cc(O)c(=O)c(O)cc1-c1ccc([N+](=O)[O-])cc1` had an IC50 in test [1] of 20 µM. In addition, in test [5], the inhibition constant Ki came to 21.4 µM. The “fractional inhibitory concentration index (FICI)” value in test [6] stood at 0.5.

Compound `Cc1cc(O)c(=O)c(O)cc1-c1ccc(Cl)cc1` showed an IC50 in test [1] of 9.9 µM. Further, the Ki in [5] turned out to be 6.9 µM. Also, the “fractional inhibitory concentration index (FICI)” value in [6] was determined as 2.

With `Cc1cc(O)c(=O)c(O)cc1-c1ccc(C(F)(F)F)cc1`, in test [1], the IC50 is greater than 200 µM.

With `Cc1cc(O)c(=O)c(O)cc1-c1ccc(Br)cc1`, the midpoint of inhibition in [1], the IC50, lay at 8 µM. The inhibitory constant (Ki) in test [5] is 5.7 µM. In addition, the “fractional inhibitory concentration index (FICI)” value in [6] amounted to 1.
